Source: ChEMBL document CHEMBL4219132, “Sulfamic acid promoted one-pot synthesis of phenanthrene fused-dihydrodibenzo-quinolinones: Anticancer activity, tubulin polymerization inhibition and apoptosis inducing studies” (Bioorg Med Chem, 2018)
The source made the active and inactive calls. The rule behind the calls is not given here.

How the values were obtained:
A549 [1] = assay: Induction of apoptosis in human A549 cells assessed as apoptotic body formation at 10 uM after 48 hrs by AO/EB double staining based fluorescence microscopy; format: functional, cell-based
In short: (§1)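 A549 cells (1×10^6 cell/ml) were treated with different concentrations for 48 h at 37 °C in 5% CO2. Acridine orange and ethidium bromide (10 μg/mL each) were added, and after 10 min cells were viewed by fluorescence microscopy (ex 488/em 550 nm) at 200x.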

A549 [2] = assay: Induction of apoptosis in human A549 cells assessed as cell shrinkage at 10 uM after 48 hrs by AO/EB double staining based fluorescence microscopy; format: functional; in short: as §1
A549 [3] = assay: Induction of ROS generation in human A549 cells after 24 hrs by DCFDA dye-based fluorescent microscopy; format: functional, cell-based
In short: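 A549 cells (1×10^6 cells/mL) were left to adhere overnight, then treated 24 h with 1.25, 2.5, 5.0 or 10.0 μM. Medium was replaced with medium containing 10 μM DCFDA for 30 min in the dark. Fluorescence was read on a plate reader (ex 488/em 525 nm) and cells were imaged by fluorescence microscopy. NAC and H2O2 (positive control) were included. Mean ± SEM, n=3.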

A549 [4] = assay: Cytotoxicity against human A549 cells assessed as cell growth inhibition after 48 hrs by MTT assay; format: functional, cell-based; details: A549, 48 h
In short: (§2)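 MTT assay. Cells were seeded at 1×10^4 per well in their medium with 10% FBS and allowed 24 h at 37 °C. Compound diluted in medium was added alongside a vehicle control and left for 48 h. MTT (0.5 mg/mL) was then added for 4 h, formazan dissolved in DMSO, and absorbance read at 570 nm. IC50 is the concentration inhibiting 50% of cells.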

A549 [5] = assay: Induction of apoptosis in human A549 cells assessed as chromatin condensation at 10 uM after 48 hrs by AO/EB double staining based fluorescence microscopy; format: functional, cell-based; in short: as §1
A549 [6] = assay: Induction of apoptosis in human A549 cells after 48 hrs by Annexin-V/propidium iodide staining based flow cytometry; format: functional, cell-based
A549 [7] = assay: Cytotoxicity against human A549 cells assessed as reduction in cell viability by measuring cell shrinkage at 1.25 to 10 uM after 48 hrs by phase contrast microscopy; format: functional, cell-based
In short: (§3)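 A549 cells (1×10^5 cells/mL) were plated in 6-well plates and left to adhere overnight. They were then incubated 48 h with 1.25, 2.5, 5.0 or 10.0 μM and examined for morphological changes by phase contrast microscopy at 200X.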

A549 [8] = assay: Induction of apoptosis in human A549 cells assessed as necrotic cells at 2.5 uM after 48 hrs by Annexin-V/propidium iodide staining based flow cytometry (reference value: 0.63%); format: functional
A549 [9] = assay: Induction of apoptosis in human A549 cells assessed as late apoptotic cells at 10 uM after 48 hrs by Annexin-V/propidium iodide staining based flow cytometry (reference value: 0.71%); format: functional
A549 [10] = assay: Cell cycle arrest in human A549 cells assessed as accumulation at sub G1 phase at 10 uM after 48 hrs by propidium iodide-staining based flow cytometry (reference value: 4.52 +/- 2.47%); format: functional
A549 [11] = assay: Induction of apoptosis in human A549 cells assessed as viable cells at 10 uM after 48 hrs by Annexin-V/propidium iodide staining based flow cytometry (reference value: 93.39%); format: functional; details: A549, 48 h, read-out: Activity
A549 [12] = assay: Induction of apoptosis in human A549 cells assessed as late apoptotic cells at 1.25 uM after 48 hrs by Annexin-V/propidium iodide staining based flow cytometry (reference value: 0.71%); format: functional
A549 [13] = assay: Cytotoxicity against human A549 cells assessed as reduction in cell viability by measuring cell detachment at 1.25 to 10 uM after 48 hrs by phase contrast microscopy; format: functional, cell-based; in short: as §3
A549 [14] = assay: Induction of apoptosis in human A549 cells assessed as viable cells at 2.5 uM after 48 hrs by Annexin-V/propidium iodide staining based flow cytometry (reference value: 93.39%); format: functional; details: A549, 48 h, read-out: Activity
A549 [15] = assay: Induction of apoptosis in human A549 cells assessed as necrotic cells at 10 uM after 48 hrs by Annexin-V/propidium iodide staining based flow cytometry (reference value: 0.63%); format: functional
A549 [16] = assay: Induction of apoptosis in human A549 cells assessed as viable cells at 1.25 uM after 48 hrs by Annexin-V/propidium iodide staining based flow cytometry (reference value: 93.39%); format: functional; details: A549, 48 h, read-out: Activity
A549 [17] = assay: Induction of mitochondrial membrane potential loss in human A549 cells assessed as increase in depolarized cell population after 24 hrs by JC-1-dye based flow-cytometry
A549 [18] = assay: Induction of apoptosis in human A549 cells assessed as viable cells at 5 uM after 48 hrs by Annexin-V/propidium iodide staining based flow cytometry (reference value: 93.39%); format: functional; details: A549, 48 h, read-out: Activity
A549 [19] = assay: Induction of apoptosis in human A549 cells assessed as late apoptotic cells at 5 uM after 48 hrs by Annexin-V/propidium iodide staining based flow cytometry (reference value: 0.71%); format: functional
A549 [20] = assay: Induction of mitochondrial membrane potential loss in human A549 cells assessed as depolarized cell population at 10 uM after 24 hrs by JC-1-dye based flow-cytometry (reference value: 8.31 +/- 3.72%)
A549 [21] = assay: Induction of apoptosis in human A549 cells assessed as early apoptotic cells at 1.25 uM after 48 hrs by Annexin-V/propidium iodide staining based flow cytometry (reference value: 5.27%); format: functional
HT-29 = assay: Cytotoxicity against human HT-29 cells assessed as cell growth inhibition after 48 hrs by MTT assay; format: functional, cell-based; details: HT-29, 48 h; in short: as §2
PC-3 = assay: Cytotoxicity against human PC3 cells assessed as cell growth inhibition after 48 hrs by MTT assay; format: functional, cell-based; details: PC-3, 48 h; in short: as §2
A549 [22] = assay: Induction of apoptosis in human A549 cells assessed as early apoptotic cells at 10 uM after 48 hrs by Annexin-V/propidium iodide staining based flow cytometry (reference value: 5.27%); format: functional
A549 [23] = assay: Induction of apoptosis in human A549 cells assessed as early apoptotic cells at 5 uM after 48 hrs by Annexin-V/propidium iodide staining based flow cytometry (reference value: 5.27%); format: functional
A549 [24] = assay: Induction of apoptosis in human A549 cells assessed as necrotic cells at 1.25 uM after 48 hrs by Annexin-V/propidium iodide staining based flow cytometry (reference value: 0.63%); format: functional
A549 [25] = assay: Induction of apoptosis in human A549 cells assessed as nuclei condensation at 1.25 to 10 uM after 48 hrs by DAPI staining-based fluorescence microscopy; format: functional, cell-based
In short: (§4)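 A549 cells were treated for 48 h, washed with PBS, and permeabilised with 0.1% Tween 20 for 10 min. They were stained with 1 μM DAPI and viewed by fluorescence microscopy (ex 359/em 461 nm, DAPI filter) at 200X.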

A549 [26] = assay: Cell cycle arrest in human A549 cells assessed as accumulation at G2/M phase at 10 uM after 48 hrs by propidium iodide-staining based flow cytometry (reference value: 34.25 +/- 5.75%); format: functional
A549 [27] = assay: Induction of apoptosis in human A549 cells assessed as early apoptotic cells at 2.5 uM after 48 hrs by Annexin-V/propidium iodide staining based flow cytometry (reference value: 5.27%); format: functional
DU-145 = assay: Cytotoxicity against human DU145 cells assessed as cell growth inhibition after 48 hrs by MTT assay; format: functional, cell-based; details: DU-145, 48 h; in short: as §2
[28] = Inhibition of pig brain tubulin polymerization assessed as reduction in tubulin assembly by fluorescence-based assay; parameters: species or system Sus scrofa
In short: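 Kit assay with porcine brain tubulin (2 mg/mL) in 80 mM PIPES pH 6.9, 2.0 mM MgCl2, 0.5 mM EGTA, 1.0 mM GTP and glycerol. Test compound was used at final 10, 5, 2.5 or 1.25 μM. Polymerization was followed for 1 h at 37 °C by fluorescence reporter incorporation (ex 360/em 440 nm). Runs were in duplicate, and IC50 is the concentration inhibiting 50% of assembly versus control.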

A549 [29] = assay: Induction of apoptosis in human A549 cells assessed as membrane blebbing at 10 uM after 48 hrs by AO/EB double staining based fluorescence microscopy; format: functional, cell-based; in short: as §1
HCT-116 = assay: Cytotoxicity against human HCT116 cells assessed as cell growth inhibition after 48 hrs by MTT assay; format: functional, cell-based; details: HCT-116, 48 h; in short: as §2
MCF7 = assay: Cytotoxicity against human MCF7 cells assessed as cell growth inhibition after 48 hrs by MTT assay; format: functional, cell-based; details: MCF7, 48 h; in short: as §2
A549 [30] = assay: Induction of apoptosis in human A549 cells assessed as late apoptotic cells at 2.5 uM after 48 hrs by Annexin-V/propidium iodide staining based flow cytometry (reference value: 0.71%); format: functional
A549 [31] = assay: Induction of apoptosis in human A549 cells assessed as horse-shoe shaped nuclei at 1.25 to 10 uM after 48 hrs by DAPI staining-based fluorescence microscopy; format: functional, cell-based; in short: as §4
A549 [32] = assay: Induction of apoptosis in human A549 cells assessed as necrotic cells at 5 uM after 48 hrs by Annexin-V/propidium iodide staining based flow cytometry (reference value: 0.63%); format: functional
A549 [33] = assay: Cell cycle arrest in human A549 cells assessed as accumulation at sub G1 phase after 48 hrs by propidium iodide-staining based flow cytometry; format: functional

COc1cc2c3c(c4cc(OC)c(OC)cc4c2cc1OC)C(c1ccc2c(c1)OCO2)CC(=O)N3 (stereo not drawn)
Activity (A549 [1]): Active | Activity (A549 [2]): Active | Activity (A549 [3]): Dose-dependent effect | IC50 (A549 [4]): 3.17 µM | Activity (A549 [5]): Active | Activity (A549 [6]): Dose-dependent effect | Activity (A549 [7]): Dose-dependent effect | Activity (A549 [8]): 0.01% | Activity (A549 [9]): 1.93% | Activity (A549 [10]): 31.22% | viability at 10 µM (A549 [11]): 47.5% | Activity (A549 [12]): 1.32% | Activity (A549 [13]): Dose-dependent effect | viability at 2.5 µM (A549 [14]): 81.8% | Activity (A549 [15]): 0.01% | viability at 1.25 µM (A549 [16]): 89.1% | Activity (A549 [17]): Dose-dependent effect | viability at 5 µM (A549 [18]): 74.2% | Activity (A549 [19]): 0.92% | Activity (A549 [20]): 79.8% | Activity (A549 [21]): 9.5% | IC50 (HT-29): 7.84 µM | IC50 (PC-3): 12.1 µM | Activity (A549 [22]): 50.6% | Activity (A549 [23]): 24.86% | Activity (A549 [24]): 0.09% | Activity (A549 [25]): Active | Activity (A549 [26]): 61.2% | Activity (A549 [27]): 17.3% | IC50 (DU-145): 17.5 µM | IC50 [28]: 5.15 µM | Activity (A549 [29]): Active | IC50 (HCT-116): 7.61 µM | IC50 (MCF7): 9.59 µM | Activity (A549 [30]): 0.85% | Activity (A549 [31]): Active | Activity (A549 [32]): 0.01% | Activity (A549 [33]): Dose-dependent effect
